Screens as filed in PubChem.
Mcl1-Noxa inh = Mcl-1/Noxa binding inhibitors, primary screen, biochemical, TR-FRET, 1536-well; inhibition, % at 21.7 µM; AID 1022, 2008; Induced myeloid leukemia cell differentiation protein Mcl-1 (Homo sapiens), Q07820; 220,000 tested, 1.5% active; TR-FRET Mcl-1/Noxa peptide binding, 2 h;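 active = compounds that cut the protein-peptide binding signal by more than 50% relative to plate controls in a single-dose test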;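 also: His-tagged Mcl-1 with rhodamine Noxa BH3 peptide and terbium anti-His antibody; 0% = Mcl-1 plus Noxa peptide wells and 100% = peptide-only wells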
14-3-3 Bad PPI = inhibitors of 14-3-3 zeta/Bad binding, primary screen, biochemical, TR-FRET, bovine 14-3-3 zeta | AID 781, 2007 | TR-FRET 14-3-3zeta/Dy647-pBad peptide displacement, 1 h | 220,000 tested, 0.71% active | 14-3-3 protein zeta/delta (Bos taurus), P63103 | inhibition, % at 21.7 µM;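 active = inhibition above about 70%, limit read from the data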;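 also: 0% = full 14-3-3 plus peptide FRET controls and 100% = background without 14-3-3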
Hck Nef HTS = inhibitors of Nef-activated human Hck kinase, primary screen, biochemical, Z-Lyte FRET, 384-well, Hck-YEEI | Tyrosine-protein kinase HCK (Homo sapiens), P08631 | Recombinant Hck-YEEI plus Nef, Z-Lyte FRET kinase assay | inhibition, % at 20 µM | 220,000 tested, 0.68% active;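 active = Hck-Nef kinase inhibition above about 50%, limit read from the data; inactive = inhibition below that limit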;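 also: 0% = DMSO with Hck plus Nef and 100% = Hck alone without Nef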
Target sequence (P08631 whole entry, looked up): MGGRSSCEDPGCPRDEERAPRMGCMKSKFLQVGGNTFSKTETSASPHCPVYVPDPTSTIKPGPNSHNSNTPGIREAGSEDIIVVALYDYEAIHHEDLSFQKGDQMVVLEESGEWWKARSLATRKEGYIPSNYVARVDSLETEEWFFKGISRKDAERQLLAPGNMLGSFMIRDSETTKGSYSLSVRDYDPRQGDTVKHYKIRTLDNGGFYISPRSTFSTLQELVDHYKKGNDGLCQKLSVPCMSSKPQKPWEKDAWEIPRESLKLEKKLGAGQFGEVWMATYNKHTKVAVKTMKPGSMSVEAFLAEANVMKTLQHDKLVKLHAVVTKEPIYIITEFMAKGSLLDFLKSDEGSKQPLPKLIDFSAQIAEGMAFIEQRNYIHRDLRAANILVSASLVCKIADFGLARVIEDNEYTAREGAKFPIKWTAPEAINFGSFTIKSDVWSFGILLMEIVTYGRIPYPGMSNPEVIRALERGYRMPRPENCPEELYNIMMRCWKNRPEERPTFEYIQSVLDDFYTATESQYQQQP
Mcl1 Bid PPI = Mcl-1/Bid binding inhibitors, primary screen, biochemical, TR-FRET, 1536-well; 220,000 tested, 0.97% active; AID 1021, 2008; TR-FRET Mcl-1/Bid-Dy647 peptide binding; Induced myeloid leukemia cell differentiation protein Mcl-1 (Homo sapiens), Q07820; inhibition, % at 21.7 µM;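 active = compounds that cut the binding signal by more than half at the single screening dose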;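 also: His-tagged Mcl-1 with europium anti-His antibody binding Bid BH3 peptide; 0% = Mcl-1 plus peptide wells and 100% = peptide-only wells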
Mcl-1 Bim block = inhibitors of Bim peptide binding to Mcl-1, primary screen, biochemical, bead-based flow cytometry, multiplex; inhibition, % at 10 µM; Induced myeloid leukemia cell differentiation protein Mcl-1 (Homo sapiens), Q07820; 190,000 tested, 0.1% active; Bim peptide-Mcl-1 binding; in the data active = inhibition above about 40%;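 also: 0% = no compound tracer wells and 100% = peptide blocker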
Calb biofilm kill = clotrimazole potentiators killing C. albicans biofilm, primary screen, 4-compound mixtures | C. albicans biofilm persisters + clotrimazole, fluorescence viability; primary screen in compound mixtures of four per well | inhibition, % at 7.6 µM | 120,000 tested, 0.02% active | AID 1242, 2008;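 active = inhibition above 30.3% in the primary screen of four-compound pools, then above 30% when the compound was retested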;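 also: compounds exposed to preformed 24 h biofilms for 48 h; 0% = untreated biofilm control and 100% = clotrimazole plus chlorhexidine kill blank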
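Incubation: 24 h biofilm formation, then 48 h compound exposure, 37 °C | Material: C. albicans biofilms | Buffer or medium: RPMI/MOPS medium, pH 7.0 | Measured by: 2-h Alamar Blue fluorescence, 535/590 nm excitation/emission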
An asterisk follows results filed as active; · = no result shown. Only some compounds are listed: those with a hit (about 3.2% of all), similar ones and a draw of the others.

SMILES | Mcl1-Noxa inh | 14-3-3 Bad PPI | Hck Nef HTS | Mcl1 Bid PPI | Mcl-1 Bim block | Calb biofilm kill
CC1=C(C(=O)Nc2ccccc2)C(c2ccc(C)o2)n2c(s/c(=C\c3ccco3)c2=O)=N1 (stereo not drawn) | 30 | 4 | 0 | -20 | -6 | ·
Cc1ccccc1NC(=O)CSc1n[nH]c(-c2ccco2)n1 | 3 | 1 | 17 | -30 | -1 | 23
COc1cccc2c(=O)c(C(=O)O)c[nH]c12 | -76 | 9 | 3 | 14 | -2 | ·
Cc1ccc(C)c(CSC2=NCCN2C(=O)c2cccs2)c1 | -6 | -5 | 20 | -23 | -1 | 15
CC(=O)N(C1=C(O)c2ccccc2C(=O)C1=O)C1CCCCC1 | 15 | 59 | 0 | -5 | 0 | ·
NC1=NC(=O)/C(=C/c2cn(CCC(=O)O)nc2-c2ccc(F)cc2)S1 | 55* | -4 | 2 | 11 | -14 | -9
COCCN(C(=O)Nc1ccccc1)c1ccccc1C | -10 | 8 | 1 | -8 | -3 | ·
CN(Cc1ccccc1)C(=O)C1CCN(Cc2ccc(F)cc2)CC1 | 9 | 23 | -15 | 55* | -2 | ·
N#Cc1cc2c(=O)n3ccccc3nc2n(CC2CCCO2)c1=N (stereo not drawn) | · | · | 42 | · | · | ·
O=C(N/N=C/c1ccc(-c2ccc(S(=O)(=O)Nc3ncccn3)cc2)o1)c1cc2ccccc2cc1O | 106* | 6 | 48 | 51* | 4 | ·
CC(=O)N1CCCC1(C(=O)O)c1ccccc1 (stereo not drawn) | 2 | 1 | 8 | 6 | · | 16
S=C(Nc1ccc(Nc2ccccc2)cc1)Nc1ccccn1 | 25 | -9 | 94* | -26 | -4 | 14
O=C(O)c1ccccc1NSc1ccccc1[N+](=O)[O-] | 22 | -7 | 19 | 2 | 51* | 12
CCOC(=O)c1cccc(NC(=O)Cn2c(CC(=O)NC)nc3ccccc32)c1 | 31 | -8 | 1 | -20 | -5 | ·
Cc1ccc(S(=O)(=O)NNc2ccccc2)cc1 | 19 | 38 | -3 | 64* | -2 | ·
COc1ccc(-c2cc(C(F)(F)F)c3c(=O)n(-c4ccccc4)[nH]c3n2)cc1 | 27 | 1 | 1 | -37 | -3 | ·
O=C(c1cccnc1)N1CCN(CCCc2ccccc2)CC1 | 28 | 72* | 2 | 22 | 2 | ·
CCOC(=O)C1=C(O)c2ccccc2C(=O)/C1=C\c1ccc(CC)cc1 | 85* | 0 | 0 | 52* | 0 | ·
O=C(O)/C=C\C(=O)Nc1cccc(NC(=O)c2ccccc2)c1 | 10 | -9 | 22 | -13 | 2 | 5
CCN(c1ccccc1)S(=O)(=O)c1ccc2[nH]cc(C(=O)N3CCOCC3)c(=O)c2c1 | -1 | 31 | -3 | 57* | 0 | ·
COc1cccc(CC2(CO)CCN(Cc3ccc4cccc(F)c4n3)CC2)c1 | 18 | 90* | -2 | -7 | -11 | 16
COc1ccc(-n2c(Cc3cccn3C)nnc2SCC(=O)NCc2ccccc2Cl)cc1 | -6 | 5 | -7 | 65* | -1 | ·
CC(NC(=O)OC(C)(C)C)C(=O)Oc1ccc2ccc(=O)oc2c1 (stereo not drawn) | 2 | -2 | 74* | 1 | -2 | ·
CSCCC(NS(=O)(=O)c1ccc2[nH]c(=O)c(=O)[nH]c2c1)C(=O)O (stereo not drawn) | -16 | -13 | 22 | -35 | -3 | 10
CC(/C=N/NC(=O)CSc1nnc(SCc2ccccc2)s1)=C\c1ccco1 | 51* | -10 | 2 | 6 | -5 | 10
CN(CC(=O)Nc1sccc1C#N)C1CCCCC1 | 61* | -15 | 5 | -6 | -4 | ·
Cc1cc(C)c(S(=O)(=O)c2ccccc2C)c(Cl)n1 | -10 | -8 | 3 | -4 | -3 | ·
